Measured values from paper PMC2920599 (Journal of medicinal chemistry, 2010).
Where a name gives a salt, the structure may show the parent alone. Read-outs that look alike come from different tables or passages of the source.

How the values were obtained:
Leukemia = assay: NCI 60 cell panel, five-concentration assay, leukemia subpanel; assay type: cell-based; settings: total growth inhibition; 48 h exposure
NSCLC = assay: NCI 60 cell panel, five-concentration assay, NSCLC subpanel; assay type: cell-based; settings: total growth inhibition; 48 h exposure
Colon = assay: NCI 60 cell panel, five-concentration assay, colon subpanel; assay type: cell-based; settings: total growth inhibition; 48 h exposure
CNS = assay: NCI 60 cell panel, five-concentration assay, CNS subpanel; assay type: cell-based; settings: total growth inhibition; 48 h exposure
Melanoma = assay: NCI 60 cell panel, five-concentration assay, melanoma subpanel; assay type: cell-based; settings: total growth inhibition; 48 h exposure
Ovarian = assay: NCI 60 cell panel, five-concentration assay, ovarian subpanel; assay type: cell-based; settings: total growth inhibition; 48 h exposure
Renal = assay: NCI 60 cell panel, five-concentration assay, renal subpanel; assay type: cell-based; settings: total growth inhibition; 48 h exposure
Prostate = assay: NCI 60 cell panel, five-concentration assay, prostate subpanel; assay type: cell-based; settings: total growth inhibition; 48 h exposure
Breast = assay: NCI 60 cell panel, five-concentration assay, breast subpanel; assay type: cell-based; settings: total growth inhibition; 48 h exposure
full NCI 60 cell panel [1] = settings: for TGI MG-MID (mean TGI) / GI50: calculated panel mean, 48 h exposure; for GI50: read-out: GI50 MG-MID (mean GI50)
full NCI 60 cell panel [2] = assay: cells; settings: Homo sapiens, 48 h, read-out: GI50 MG-MID (mean GI50)
[3] = system: MCF-7 breast cancer cells; assay: Growth and death of MCF-7 cells; assay type: cell-based, human; settings: 200 nM, viable cells counted daily
Summary of the method: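 MCF-7 cells grown in RPMI 1640 with 10% FBS and 2 mM L-glutamine at 37°C, 5% CO2. Plated at 2×10^4 cells/cm2; compound added 24 h later from 10 mmol/L DMSO working solutions, with DMSO-only controls. Cells harvested with 0.11% trypsin/0.02% EDTA and counted; viability by trypan blue exclusion. Treated vs control compared by Student t-test, P<0.05.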

p53 = assay: Western blotting of p53 in MCF-7 cells; assay type: cell-based, human; settings: 5 μM
ERK1/2 = assay: Western blotting of ERK1/2 phosphorylation in MCF-7 cells; assay type: cell-based, human; settings: 5 μM, 20 h
Summary of the method: (§1)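 MCF-7 cells treated 20 h, then collected in 20 mM HEPES pH 7.5 with 5 mM DTT, 2 mM EDTA, 0.1% CHAPS, 0.1% Triton X-100 and protease inhibitors, and freeze-thawed twice. Extracts run on SDS-PAGE at 80 μg protein/lane and immunoblotted for total and phosphorylated ERK1/2 and Akt, p53, p21 and β-actin. Blots representative of at least three experiments.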

Akt = assay: Western blotting of Akt phosphorylation in MCF-7 cells; assay type: cell-based, human; settings: 5 μM, 20 h
Summary of the method: as §1

p21 = assay: Western blotting of p21 in MCF-7 cells; assay type: cell-based, human; settings: 5 μM, 24 h
Bax = Bax content in MCF-7 cells; assay type: cell-based, human
Summary of the method: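 MCF-7 cells seeded at 1×10^4 cells/cm2 on glass coverslips and treated. Then fixed in 3% p-formaldehyde, washed with 0.1 M glycine in PBS, and permeabilised in 70% ice-cold ethanol. Stained 1 h at room temperature with mouse monoclonal anti-Bax, then FITC anti-mouse IgG for 1 h, with propidium iodide for nuclei. Confocal imaging used sequential 488 and 568 nm excitation; image representative of three experiments.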

MCF-7 cells = assay: Cell cycle analysis of MCF-7 cells by flow cytometry; assay type: cell-based, human; settings: 200 nM, 24 and 48 h

| SMILES | TGI Leukemia (Leukemia) | TGI NSCLC (NSCLC) | TGI Colon (Colon) | TGI CNS (CNS) | TGI Melanoma (Melanoma) | TGI Ovarian (Ovarian) | TGI Renal (Renal) | TGI Prostate (Prostate) | TGI Breast (Breast) | TGI MG-MID (mean TGI) (full NCI 60 cell panel [1]) | GI50 (full NCI 60 cell panel [1]) | CC50 (full NCI 60 cell panel [1]) | also measured |
| --- | --- | --- | --- | --- | --- | --- | --- | --- | --- | --- | --- | --- | --- |
| CN(C)c1ccc2[nH]c(Cl)c(/C=C3/C(=O)Nc4ccc(O)cc43)c2c1 [Compound 19] | 13.49 µM | 31.62 µM | 20.42 µM | 36.31 µM | 25.70 µM | 52.48 µM | 33.88 µM | 53.70 µM | 33.88 µM | 29.51 µM | 4.37 µM | – | – |
| COc1cc2c(/C=C3/C(=O)Nc4ccc(Br)cc43)c(Cl)n(C)c2cc1C [Compound 9] | 20.89 µM | 9.33 µM | 6.03 µM | 7.08 µM | 7.41 µM | 13.49 µM | 6.76 µM | 8.91 µM | 4.90 µM | 8.32 µM | 1.66 µM | 36.3 µM | – |
| CN(C)c1ccc2[nH]c(Cl)c(/C=C3/C(=O)Nc4ccc(Cl)cc43)c2c1 [Compound 18] | 17.78 µM | 10.00 µM | 7.24 µM | 5.50 µM | 11.22 µM | 11.75 µM | 8.13 µM | 13.49 µM | 9.12 µM | 9.77 µM | – | 38.9 µM | – |
| CC[C@]1(O)C[C@H]2CN(CCc3c([nH]c4ccccc34)[C@@](C(=O)OC)(c3cc4c(cc3OC)N(C=O)[C@H]3[C@@](O)(C(=O)OC)[C@H](OC(C)=O)[C@]5(CC)C=CCN6CC[C@]43[C@@H]65)C2)C1 [Vincristine sulfate, reference compound] | 15.85 µM | 15.85 µM | 3.98 µM | 6.31 µM | 7.94 µM | 19.95 µM | 19.95 µM | 6.31 µM | 7.94 µM | 10.00 µM | – | – | GI50 (full NCI 60 cell panel [2]): 0.2 µM |
| COc1cc2c(/C=C3/C(=O)N(C)c4ccc(O)cc43)c(Cl)n(C)c2cc1C [Compound 14] | 0.47 µM | 6.03 µM | 3.55 µM | 1.74 µM | 7.41 µM | 11.75 µM | 4.27 µM | 3.16 µM | 1.70 µM | 3.39 µM | 0.1 µM | 33.9 µM | – |
| COc1cc2c(cc1C)N(C)C(=O)/C2=C/c1c(Cl)n(C)c2cc(C)c(OC)cc12 [Compound 15] | 56.23 µM | 69.18 µM | 83.18 µM | 26.92 µM | 67.61 µM | 60.26 µM | 41.69 µM | 67.61 µM | 36.31 µM | 52.48 µM | 14.1 µM | 87.1 µM | – |
| COc1cc2c(/C=C3/C(=O)Nc4cc(Cl)ccc43)c(Cl)n(C)c2cc1C [Compound 12] | 1.74 µM | 11.48 µM | 0.95 µM | 1.20 µM | 7.08 µM | 2.34 µM | 15.85 µM | – | 5.62 µM | 3.80 µM | – | 49 µM | effect on MCF-7 cell growth (total cell number) [3]: blocked MCF-7 cell growth within 48 h; p53 expression (p53; 20 h): caused a p53 increase; induction of p53 (densitometry) (p53; 24 h): threefold induction of p53; ERK phosphorylation (ERK1/2): decreased ERK phosphorylation; Akt phosphorylation (Akt): only slightly decreased; increase of p21 (densitometry) (p21): about 90%; cellular Bax by immunofluorescence microscopy (Bax; 5 μM, 24 h): considerable Bax accumulation; increase of Bax, densitometric analysis of Western blotting (Bax; n=3, data not shown): 2.8 times; cell cycle distribution: G2/M phase (MCF-7 cells): marked accumulation of MCF-7 cells in the G2/M phase; sub-G1 peak (apoptotic cells) (MCF-7 cells): a notable cell population was observed in a sub-G1-peak |
